The values that follow come from article PMC4495401 (Genes & Development, 2015).

Residue numbers refer to the chain shown, from its start. “Also recorded” adds a separate entry of the source.

One test concerns the target T1, SIRT1 E230A mutant (Homo sapiens, UniProt Q96EB6, C253S/C268S/C501S/C502S/DEL513-640/E230A).
T1 sequence (Q96EB6 with tags, fused parts or gaps E230A/C253S/C268S/C501S/C502S/DEL513-640 limits assumed): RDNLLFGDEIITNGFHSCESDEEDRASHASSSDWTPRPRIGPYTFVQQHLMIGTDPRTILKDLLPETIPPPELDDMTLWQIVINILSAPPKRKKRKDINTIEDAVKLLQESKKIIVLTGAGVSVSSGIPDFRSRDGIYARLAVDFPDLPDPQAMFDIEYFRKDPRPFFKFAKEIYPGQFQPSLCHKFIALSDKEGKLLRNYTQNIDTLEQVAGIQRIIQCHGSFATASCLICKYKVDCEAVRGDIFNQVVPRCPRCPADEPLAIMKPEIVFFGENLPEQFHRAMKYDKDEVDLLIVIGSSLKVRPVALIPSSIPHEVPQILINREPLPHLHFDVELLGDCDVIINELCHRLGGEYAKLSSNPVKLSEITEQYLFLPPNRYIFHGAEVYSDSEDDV
As to the kind of experiment: Enzyme-coupled deacetylation assay, SIRT1 E230A. Format: biochemical. Conditions: p53-AMC 100 μM, 0.2 mM resveratrol, PBS pH 7.4, 37°C. Summed up: (§1)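 Mutants are made in the SIRT1-143CS background. Continuous coupled assay in PBS pH 7.4: 2 mM NAD, 100 μM p53-AMC, ±0.2 mM resveratrol, 0.2 mM NADH, 3.3 mM α-ketoglutarate, 1 μM PncA, 3 U glutamate dehydrogenase, 1 mM DTT, 2% DMSO. Pre-equilibrated 5–10 min at 37°C without NAD, then started with NAD. A340 followed 15 min, minus no-NAD background. Rate taken from the linear portion, three repeats.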

For test [1], the system named is fluorophore-attached p53 peptides. Conditions: ref Borra et al. 2005; Pacholec et al. 2010; cited from earlier work.
In a further test the test system is SIRT5. The conditions noted are these: fluorogenic Fluor-de-Lys (FdL) peptide substrate; ref Gertz et al. 2012; cited from earlier work.
The next test addresses T2, SIRT1 E230K mutant (Homo sapiens, UniProt Q96EB6, C253S/C268S/C501S/C502S/DEL513-640/E230K).
T2 sequence (Q96EB6 with tags, fused parts or gaps E230K/C253S/C268S/C501S/C502S/DEL513-640 limits assumed): T1 sequence (Q96EB6 with tags, fused parts or gaps E230A/C253S/C268S/C501S/C502S/DEL513-640 limits assumed) with A88K
In words: Enzyme-coupled deacetylation assay, SIRT1 E230K. The test is classed as biochemical. The conditions noted are these: p53-AMC 100 μM, 0.2 mM resveratrol, PBS pH 7.4, 37°C. Summed up:
as §1

The test system of another test is SIRT3. Conditions: fluorogenic Fluor-de-Lys (FdL) peptide substrate; ref Gertz et al. 2012; cited from earlier work.
Another test concerns the target T3, SIRT1-143CS (Homo sapiens, UniProt Q96EB6, C253S/C268S/C501S/C502S/DEL513-640).
T3 sequence (Q96EB6 with tags, fused parts or gaps C253S/C268S/C501S/C502S/DEL513-640 limits assumed): T1 sequence (Q96EB6 with tags, fused parts or gaps E230A/C253S/C268S/C501S/C502S/DEL513-640 limits assumed) with A88E
Format: biochemical. The conditions noted are these: 0.2 mM resveratrol, PBS pH 7.4, 37°C.

The next test deals with T4, SIRT1 R446A mutant (Homo sapiens, UniProt Q96EB6, C253S/C268S/C501S/C502S/DEL513-640/R446A).
T4 sequence (Q96EB6 with tags, fused parts or gaps C253S/C268S/R446A/C501S/C502S/DEL513-640 limits assumed): T1 sequence (Q96EB6 with tags, fused parts or gaps E230A/C253S/C268S/C501S/C502S/DEL513-640 limits assumed) with A88E, R304A
As to the kind of experiment: Enzyme-coupled deacetylation assay, SIRT1 R446A. The test is classed as biochemical. The conditions noted are these: p53-AMC 100 μM, 0.2 mM resveratrol, PBS pH 7.4, 37°C. The procedure, abridged:
as §1

The target in test [2] is T5, SIRT1-143CS (C253S, C268S, C501S, C502S) (Homo sapiens, UniProt Q96EB6, C253S/C268S/C501S/C502S/DEL513-640).
T5 sequence (Q96EB6 with tags, fused parts or gaps C253S/C268S/C501S/C502S/DEL513-640 limits assumed): T1 sequence (Q96EB6 with tags, fused parts or gaps E230A/C253S/C268S/C501S/C502S/DEL513-640 limits assumed) with A88E
As to the kind of experiment: ITC peptide binding, SIRT1-143CS. Conditions: 25°C, 0.5 mM resveratrol. Summed up: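 p53-AMC peptide ([acR]HK[Kac]-AMC) at 1.5 mM was titrated into 0.1 mM SIRT1 protein at 25°C with 600 rpm stirring. The run used 20 injections, a 0.5 μL first drop that was not used, 2 μL drops thereafter and 2 min intervals. Titrant and protein were both in 20 mM HEPES pH 7.5, 150 mM NaCl, 10% glycerol, with or without 0.5 mM resveratrol. Buffer-only titrant heat was subtracted, and KD came from a one-site fit.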

The next test has as its target p53-AMC peptide. As to the kind of experiment: ITC, resveratrol to p53-AMC peptide. Format: binding. The conditions noted are these: 25°C. (Isothermal titration calorimetry measures the heat released or taken up as one component is titrated into another.)
The subject of another test is SIRT1-143. As to the kind of experiment: Enzyme-coupled deacetylation assay, SIRT1-143. Conditions: p53-AMC substrate, 0.5 mM resveratrol (Fig. 1B). Format: biochemical, human. Summed up: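 Purified tag-free SIRT1 fragments (his-sumo tag removed after Ni-IDA, then size exclusion) in the continuous nicotinamidase/glutamate dehydrogenase-coupled assay. NADH oxidation was read at 340 nm using an extinction coefficient of 6.22 mM−1 cm−1. Reactions at 37°C in PBS pH 7.4, started with NAD, with and without resveratrol. Background from no-NAD controls was subtracted.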

For another test, the target named is T6, SIRT1 Q222A/N226A mutant (Homo sapiens, UniProt Q96EB6, C253S/C268S/C501S/C502S/DEL513-640/N226A/Q222A).
T6 sequence (Q96EB6 with tags, fused parts or gaps Q222A/N226A/C253S/C268S/C501S/C502S/DEL513-640 limits assumed): T1 sequence (Q96EB6 with tags, fused parts or gaps E230A/C253S/C268S/C501S/C502S/DEL513-640 limits assumed) with Q80A, N84A, A88E
In words: Enzyme-coupled deacetylation assay, SIRT1 Q222A/N226A. Format: biochemical. The conditions noted are these: p53-AMC 100 μM, 0.2 mM resveratrol, PBS pH 7.4, 37°C. Summed up: as §1

The target in test [3] is SIRT1 NTD (isolated protein domain). In words: ITC, resveratrol to isolated SIRT1 NTD. The test is classed as binding, human. Conditions: 25°C.

For `Oc1ccc(/C=C/c2cc(O)cc(O)c2)cc1` [resveratrol], the “stimulatory effect of resveratrol” value on SIRT1 E230A mutant and on SIRT1 E230K mutant was “significantly reduced the stimulatory effect of resveratrol” each time. Further, the “interaction with fluorophore-attached p53 peptides” value in test [1] was “weakly”. The “effect on SIRT5 activity” value with SIRT5 is recorded as “stimulate the activity of SIRT5”. Further, the “effect on SIRT3 activity” value with SIRT3 is listed as “inhibit SIRT3”. The “effect of resveratrol on Km for the p53-AMC peptide” value on SIRT1-143CS is “significantly lowered the Km value for the p53-AMC peptide; also recorded: lowered the Km value of the fluorogenic peptide”. In addition, the “effect of resveratrol on Km for PGC-1α and FOXO3a peptides” value on SIRT1-143CS (native peptides without fluorophore) is “less pronounced”. Besides, at SIRT1 R446A mutant, the “level of resveratrol stimulation” value is on record as “level of resveratrol stimulation similar to that of the E230K mutant”. The “effect of resveratrol on binding between SIRT1 and the p53-AMC peptide” value in [2] was “increased the binding between SIRT1 and the p53-AMC peptide”. Besides, the “binding affinity between resveratrol and the p53-AMC peptide” value at p53-AMC peptide is “too weak to be reliably quantitated”. Besides, the “stimulation of deacetylase activity by resveratrol” value with SIRT1-143 was “stimulated by resveratrol in a manner similar to that of the full-length protein”. At SIRT1 Q222A/N226A mutant, the “response to the addition of resveratrol” value was “conspicuous level of reduction in response to the addition of resveratrol”. The “binding affinity between resveratrol and the SIRT1 NTD” value in [3] is reported as “too weak to be reliably quantitated”.
